Legend:
Format in all cases: nucleic-acid assay
[1] = tested on: Nucleic Acid; assay: Evaluated for thermal denaturation at pH 3.9 against poly(A)-poly(U) synthetic RNA oligonucleotide
Summary of the method: (§1)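 Polymer (poly(A)·poly(U) or poly(dA)·poly(dT)) at 1.0×10^-4 M in MES buffer (0.01 M MES, 0.001 M EDTA, 0.1 M NaCl), pH set with NaOH to the listed value. Compound added to a final drug:polymer phosphate ratio of 0.3. Absorbance at 260 nm followed while heating at 0.5 °C/min in 1-cm cells. ΔTm is the Tm shift of the complex versus the free polymer.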

[2] = tested on: Nucleic Acid; assay: Evaluated for thermal denaturation at pH 3.9 against poly(A)-poly(dt) synthetic DNA oligonucleotide; summary of the method: as §1
[3] = tested on: Nucleic Acid; assay: Evaluated for thermal denaturation at pH 6.3 against poly(A)-poly(U) synthetic RNA oligonucleotide; summary of the method: as §1
[4] = tested on: Nucleic Acid; assay: Evaluated for thermal denaturation at pH 6.3 against poly(A)-poly(dt) synthetic DNA oligonucleotide; summary of the method: as §1
[5] = tested on: Nucleic Acid; assay: Evaluated for thermal denaturation at pH 4.9 against poly(A)-poly(U) syntheticRNA oligonucleotide; summary of the method: as §1
[6] = tested on: Nucleic Acid; assay: Thermal denaturation at pH 4.9 against poly(A)-poly(dt) synthetic DNA oligonucleotide; summary of the method: as §1
[7] = tested on: Nucleic Acid; assay: Evaluated for thermal denaturation at pH 4.9 against poly(A)-poly(dt synthetic DNA oligonucleotide; summary of the method: as §1
[8] = tested on: Nucleic Acid; assay: Thermal denaturation at pH 6.3 against poly(A)-poly(U) synthetic RNA oligonucleotide; summary of the method: as §1

ΔTm [1]	ΔTm [2]	ΔTm [3]	ΔTm [4]	ΔTm [5]	ΔTm [6]	ΔTm [7]	ΔTm [8]	Structure (SMILES)
2.4	0.2	0	0	–	–	–	–	c1ccc(CN2CCN(CCCN3CCN(Cc4ccccc4)CC3)CC2)cc1
17.7	5.6	8.1	3.5	15.4	6.7	–	–	c1cc(CN2CCC(N3CCCCC3)CC2)ccc1CN1CCC(N2CCCCC2)CC1
–	–	0	0	0	–	0	–	c1cnc(N2CCN(Cc3ccc(CN4CCN(c5ncccn5)CC4)cc3)CC2)nc1
–	–	0.4	0	0.9	–	0	–	OCC1CCCN(CCCN2CCCC(CO)C2)C1 (centres undefined)
22.2	4.1	9.8	3.3	20.7	–	4.5	–	C1CCN(C2CCN(CCCN3CCC(N4CCCCC4)CC3)CC2)CC1
–	–	0.2	0	0.5	–	0.5	–	OCC1CCN(CCCN2CCC(CO)CC2)CC1
–	–	0	0	0	–	0	–	N#CC1CCN(CCCN2CCC(C#N)CC2)CC1
–	–	0	0	–	–	–	–	OC1CCN(Cc2ccc(CN3CCC(O)CC3)cc2)CC1
11	0	0	0	1.3	–	0	–	CN1CCN(CCCN2CCN(C)CC2)CC1
23.3	8.8	16.2	8.7	20.7	–	9.5	–	c1cc(CN2CCC(C3=NCCN3)CC2)ccc1CN1CCC(C2=NCCN2)CC1
–	–	0	0	0.3	–	0.2	–	C1CCN(CCN2CCN(CCN3CCCCC3)CC2)CC1
34.7	10.4	–	6.5	22.9	–	8.3	7.6	C1CCN(C2CCN(CCN3CCN(CCN4CCC(N5CCCCC5)CC4)CC3)CC2)CC1
–	–	0	0	0	–	0	–	C1CCN(CCCN2CCCCC2)CC1
–	–	0	0	0	–	0	–	c1cnc(N2CCN(Cc3cccc(CN4CCN(c5ncccn5)CC4)c3)CC2)nc1
28.7	6.1	18.1	6.1	24.5	–	5.6	–	C(CN1CCC(C2=NCCN2)CC1)CN1CCC(C2=NCCN2)CC1
–	–	0	0.1	1.2	–	0.7	–	C(CC1CCNCC1)CC1CCNCC1
–	–	8	3.3	–	–	–	–	c1cc(CN2CCC(N3CCCCC3)CC2)cc(CN2CCC(N3CCCCC3)CC2)c1

Structure (SMILES)	ΔTm [1]	ΔTm [2]	ΔTm [3]	ΔTm [4]	ΔTm [5]	ΔTm [6]	ΔTm [7]	ΔTm [8]
c1cc(CN2CCN(Cc3ccc(CN4CCNCC4)cc3)CC2)ccc1CN1CCNCC1	29.3	12	0	2.3	15.7	–	5.1	–
c1cc(CN2CCNCC2)ccc1CN1CCNCC1	–	–	0	0	–	–	–	–
